# According to article PMC6980747 (Cell chemical biology, 2019):
# Columns and labels:
# [1] = system: ZR-75-1 cells; assay: Growth rate inhibition; assay type: cell-based; conditions: ZR-75-1, 72-hour treatment
# [2] = system: pPRAS40, pGSK3β, pS6 in T47D cells; assay: Immunoblot of downstream AKT signaling in T47D cells; assay type: cell-based; conditions: 24 hours
# [3] = system: pPRAS40 in T47D and MDA-MB-468 cells; assay: Time course and washout immunoblots of pPRAS40; assay type: cell-based; conditions: for pPRAS40 levels over time: 250 nM, T47D and MDA-MB-468, continuous treatment; for pPRAS40 levels after washout: 12 hours treatment with 250 nM, then washout
# [4] = target: AKT1 (Homo sapiens, UniProt P31749); assay: Z'-LYTE FRET-based kinase inhibition assay, AKT1; assay type: biochemical
# [5] = target: AKT2 (Homo sapiens, UniProt P31751); assay: Z'-LYTE FRET-based kinase inhibition assay, AKT2; assay type: biochemical
# [6] = target: AKT3 (Homo sapiens, UniProt Q9Y243); assay: Z'-LYTE FRET-based kinase inhibition assay, AKT3; assay type: biochemical
# [7] = target: RET (V804M) (Homo sapiens, UniProt P07949, V804M); assay: LanthaScreen assay, RET; assay type: biochemical
# [8] = target: T1, S6K1 (Homo sapiens, UniProt P23443); assay: Z'-LYTE kinase assay, S6K1; assay type: biochemical
# [9] = target: PKG1 (Homo sapiens, UniProt Q13976); assay: Z'-LYTE kinase assay, PKG1; assay type: biochemical
# [10] = system: AKT1, AKT2, AKT3 in MDA-MB-468 cells; assay: Immunoblot of AKT isoform degradation in MDA-MB-468 cells; assay type: cell-based
# [11] = system: AKT isoforms in T47D cells; assay: Immunoblot of AKT degradation in T47D cells; assay type: cell-based; conditions: 24-hour treatment, 250 nM
# [12] = system: AKT in T47D and MDA-MB-468 cells; assay: Time course and washout immunoblots of AKT levels; assay type: cell-based
# [13] = system: MOLT4 cells proteome; assay: TMT quantitative mass spectrometry proteomics in MOLT4 cells; assay type: cell-based, human; conditions: MOLT4, 250 nM, 4 hours, vs DMSO
# [14] = target: T1, S6K1; assay: Immunoblot of S6K1 degradation; assay type: cell-based
# [15] = system: Ikaros (IKZF1) and Aiolos (IKZF3); assay: Immunoblot of Ikaros and Aiolos degradation; assay type: cell-based; conditions: 24 hours of drug treatment
# Summary of the method: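 Cells were seeded at 250,000/mL (T47D at 200,000/mL) in RPMI or DMEM with 10% serum, left overnight, then given test compound. They were lysed 15 min in RIPA (pH 7.5) with 0.1% SDS, phosphatase and protease inhibitors, cleared at 14,000 rpm for 10 min at 4°C, and protein-normalized. Lysates went through SDS-PAGE and nitrocellulose transfer, milk block, primary antibodies at 4°C overnight, and fluorescent secondaries 1 h RT. Imaging was on a LI-COR Odyssey.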
# [16] = system: MDA-MB-468 and HCC1937 cells; assay: Growth rate inhibition; assay type: cell-based; conditions: MDA-MB-468 and HCC1937, 72-hour treatment
# [17] = system: ZR-75-1, T47D, LNCaP, and MCF-7 cells; assay: Growth rate inhibition; assay type: cell-based; conditions: 72-hour treatment, Figures 3A-D
# T1 sequence (P23443 whole entry): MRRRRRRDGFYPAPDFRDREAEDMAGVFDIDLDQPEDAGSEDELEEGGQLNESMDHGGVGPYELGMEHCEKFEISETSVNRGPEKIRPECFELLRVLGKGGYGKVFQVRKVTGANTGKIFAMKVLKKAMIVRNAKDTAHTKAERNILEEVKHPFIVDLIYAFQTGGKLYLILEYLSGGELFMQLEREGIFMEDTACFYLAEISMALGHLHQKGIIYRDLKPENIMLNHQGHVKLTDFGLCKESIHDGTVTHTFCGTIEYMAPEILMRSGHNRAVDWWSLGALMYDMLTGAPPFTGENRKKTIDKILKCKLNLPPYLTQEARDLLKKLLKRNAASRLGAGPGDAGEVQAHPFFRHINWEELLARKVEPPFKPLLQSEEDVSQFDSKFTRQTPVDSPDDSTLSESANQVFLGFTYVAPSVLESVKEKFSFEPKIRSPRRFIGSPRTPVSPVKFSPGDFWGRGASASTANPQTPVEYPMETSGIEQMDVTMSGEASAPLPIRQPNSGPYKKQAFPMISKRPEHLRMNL
# AKT1, sequence (P31749 whole entry): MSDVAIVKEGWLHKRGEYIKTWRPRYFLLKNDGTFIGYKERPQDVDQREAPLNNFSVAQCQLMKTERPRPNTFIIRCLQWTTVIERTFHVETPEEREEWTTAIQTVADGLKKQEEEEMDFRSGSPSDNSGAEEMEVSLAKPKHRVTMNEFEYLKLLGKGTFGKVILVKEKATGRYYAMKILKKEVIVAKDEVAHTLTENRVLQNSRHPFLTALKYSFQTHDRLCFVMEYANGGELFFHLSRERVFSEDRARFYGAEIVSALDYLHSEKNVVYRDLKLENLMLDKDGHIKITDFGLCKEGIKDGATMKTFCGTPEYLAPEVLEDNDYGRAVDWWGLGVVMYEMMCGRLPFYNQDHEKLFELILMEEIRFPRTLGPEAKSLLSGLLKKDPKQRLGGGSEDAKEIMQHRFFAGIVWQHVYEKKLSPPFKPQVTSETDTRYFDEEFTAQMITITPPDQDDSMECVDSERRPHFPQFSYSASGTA
# RET (V804M), sequence (P07949 29-1114 V804M): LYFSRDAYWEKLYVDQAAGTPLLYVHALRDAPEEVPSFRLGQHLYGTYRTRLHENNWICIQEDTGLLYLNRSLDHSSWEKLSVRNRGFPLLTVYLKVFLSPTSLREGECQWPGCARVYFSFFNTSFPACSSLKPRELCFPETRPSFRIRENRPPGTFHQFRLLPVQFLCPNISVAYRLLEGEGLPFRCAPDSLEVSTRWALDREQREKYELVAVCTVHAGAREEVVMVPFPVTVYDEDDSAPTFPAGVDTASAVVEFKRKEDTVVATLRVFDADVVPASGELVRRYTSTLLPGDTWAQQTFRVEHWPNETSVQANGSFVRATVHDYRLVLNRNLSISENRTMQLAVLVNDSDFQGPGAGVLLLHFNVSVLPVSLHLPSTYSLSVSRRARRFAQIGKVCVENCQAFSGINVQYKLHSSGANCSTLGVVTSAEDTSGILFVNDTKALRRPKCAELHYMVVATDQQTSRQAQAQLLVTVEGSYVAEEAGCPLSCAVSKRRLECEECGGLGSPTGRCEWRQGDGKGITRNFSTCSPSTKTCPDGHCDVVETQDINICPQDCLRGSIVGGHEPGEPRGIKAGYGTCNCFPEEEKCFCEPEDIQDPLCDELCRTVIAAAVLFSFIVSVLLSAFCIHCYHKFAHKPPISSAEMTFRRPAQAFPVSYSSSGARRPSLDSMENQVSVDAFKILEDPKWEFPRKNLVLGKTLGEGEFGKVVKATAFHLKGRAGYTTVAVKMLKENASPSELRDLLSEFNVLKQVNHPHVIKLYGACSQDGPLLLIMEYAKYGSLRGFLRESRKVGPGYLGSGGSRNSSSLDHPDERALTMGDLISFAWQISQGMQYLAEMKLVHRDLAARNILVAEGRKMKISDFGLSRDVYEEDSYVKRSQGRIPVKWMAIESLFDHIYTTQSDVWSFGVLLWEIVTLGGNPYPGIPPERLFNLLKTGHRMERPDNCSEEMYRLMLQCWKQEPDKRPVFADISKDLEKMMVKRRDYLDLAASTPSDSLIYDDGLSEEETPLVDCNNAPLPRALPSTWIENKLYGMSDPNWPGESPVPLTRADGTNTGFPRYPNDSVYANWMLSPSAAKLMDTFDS
# AKT2, sequence (P31751 whole entry): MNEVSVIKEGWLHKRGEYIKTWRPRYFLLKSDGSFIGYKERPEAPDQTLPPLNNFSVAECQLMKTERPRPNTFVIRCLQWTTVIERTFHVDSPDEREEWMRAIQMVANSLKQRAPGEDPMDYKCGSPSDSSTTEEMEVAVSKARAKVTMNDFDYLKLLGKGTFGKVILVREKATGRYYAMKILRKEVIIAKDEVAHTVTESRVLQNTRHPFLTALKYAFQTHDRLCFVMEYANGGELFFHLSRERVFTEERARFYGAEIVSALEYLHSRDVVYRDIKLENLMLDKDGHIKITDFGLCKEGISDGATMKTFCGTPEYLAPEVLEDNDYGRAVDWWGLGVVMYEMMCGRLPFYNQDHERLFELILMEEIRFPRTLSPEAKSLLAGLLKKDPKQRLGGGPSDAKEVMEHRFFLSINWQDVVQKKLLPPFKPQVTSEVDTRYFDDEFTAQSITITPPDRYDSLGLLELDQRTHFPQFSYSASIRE
# PKG1, sequence (Q13976 whole entry, canonical isoform): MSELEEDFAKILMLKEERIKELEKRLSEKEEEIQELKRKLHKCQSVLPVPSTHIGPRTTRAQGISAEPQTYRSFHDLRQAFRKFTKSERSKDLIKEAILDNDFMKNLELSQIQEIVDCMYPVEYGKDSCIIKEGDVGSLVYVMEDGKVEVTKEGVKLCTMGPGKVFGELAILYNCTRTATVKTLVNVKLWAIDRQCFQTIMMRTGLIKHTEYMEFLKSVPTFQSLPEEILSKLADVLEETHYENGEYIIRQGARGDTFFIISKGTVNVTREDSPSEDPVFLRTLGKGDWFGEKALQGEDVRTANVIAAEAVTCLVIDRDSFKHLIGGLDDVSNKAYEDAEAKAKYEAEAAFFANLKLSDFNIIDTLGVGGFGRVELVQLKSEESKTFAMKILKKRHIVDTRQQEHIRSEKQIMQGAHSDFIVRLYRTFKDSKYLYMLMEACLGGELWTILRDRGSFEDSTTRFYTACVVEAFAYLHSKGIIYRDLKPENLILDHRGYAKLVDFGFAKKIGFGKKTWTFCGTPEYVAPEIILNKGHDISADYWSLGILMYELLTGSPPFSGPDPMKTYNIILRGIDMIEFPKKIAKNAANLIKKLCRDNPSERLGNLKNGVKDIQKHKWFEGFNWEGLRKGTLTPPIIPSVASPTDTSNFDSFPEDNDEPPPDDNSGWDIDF
# AKT3, sequence (Q9Y243 whole entry): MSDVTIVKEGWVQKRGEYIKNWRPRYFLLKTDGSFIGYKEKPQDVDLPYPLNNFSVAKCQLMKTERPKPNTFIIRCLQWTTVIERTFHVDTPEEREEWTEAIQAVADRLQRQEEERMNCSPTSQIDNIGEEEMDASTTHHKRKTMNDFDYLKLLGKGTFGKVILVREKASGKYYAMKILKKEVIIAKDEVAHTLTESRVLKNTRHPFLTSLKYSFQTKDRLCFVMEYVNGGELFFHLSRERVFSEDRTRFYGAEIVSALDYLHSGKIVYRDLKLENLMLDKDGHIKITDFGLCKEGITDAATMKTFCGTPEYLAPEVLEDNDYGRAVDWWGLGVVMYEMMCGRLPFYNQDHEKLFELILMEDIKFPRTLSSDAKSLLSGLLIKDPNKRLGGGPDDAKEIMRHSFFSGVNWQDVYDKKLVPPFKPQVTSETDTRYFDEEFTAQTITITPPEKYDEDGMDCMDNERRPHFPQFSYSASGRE
smiles,measurement,setting,value
"CC(C)NC[C@@H](C(=O)N1CCN(c2ncnc3c2[C@H](C)C[C@H]3O)CC1)c1ccc(Cl)cc1 [GDC-0068, ipatasertib, reference compound]",GR50,[1],229 nM
same,"dose required to observe comparable effects on pPRAS40, pGSK3β, and pS6",[2]; comparable to 250 nM INY-03-041,up to 1 μM
same,pPRAS40 levels over time,[3],less pronounced inhibition of pPRAS40
same,pPRAS40 levels after washout,[3],rebound of pPRAS40
"C[C@@H]1C[C@@H](O)c2ncnc(N3CCN(C(=O)[C@H](CNCCCCCCCCCCc4cccc5c4CN(C4CCC(=O)NC4=O)C5=O)c4ccc(Cl)cc4)CC3)c21 (stereo partly drawn) [INY-03-041, 3-(4-(10-(((S)-2-(4-chlorophenyl)-3-(4-((5R,7R)-7-hydroxy-5-methyl-6,7-dihydro-5H-cyclopenta[d]pyrimidin-4-yl)piperazin-1-yl)-3-oxopropyl)amino)decyl)-1-oxoisoindolin-2-yl)piperidine-2,6-dione]",IC50,[4],2 nM
same,IC50,[5],6.8 nM
same,IC50,[6],3.5 nM
same,IC50,[7],> 10000 nM
same,IC50,[8],37.3 nM
same,IC50,[9],33.2 nM
same,time to partial degradation of all AKT isoforms,"[10]; MDA-MB-468, 250 nM",≤ 4 h
same,concentration at which diminished AKT degradation (hook effect) was observed,"[10]; MDA-MB-468, 12-hour treatment",≥ 500 nM
same,AKT isoform levels after treatment,[11],no detectable levels of all three AKT isoforms
same,duration of sustained destabilization of all three AKT isoforms,"[12]; 250 nM, T47D and MDA-MB-468",at least 96 hours
same,AKT levels after compound washout,"[12]; 12 hours treatment with 250 nM, then washout",no detectable rebound of AKT levels for up to 96 hours
same,S6K1 and PKG1 abundance (proteomics),[13],no downregulation of either kinases was observed
same,change in protein abundance (proteomics),[13],"significant downregulation of all three AKT isoforms, as well as RNF166"
same,S6K1 degradation (immunoblot),[14],did not induce S6K1 degradation
same,IKZF1 and IKZF3 degradation (immunoblot),[15],weak IKZF1 and IKZF3 degradation
same,concentration at which IKZF1 and IKZF3 degradation was seen,[15],≥ 500 nM
same,GR50,[1],16 nM
same,fold increased potency compared to GDC-0068 (GR50),[1],14 fold
same,GR50 comparison,[16],no apparent differences in GR50 values between INY-03-041 and INY-03-112
same,"concentration that significantly reduced pPRAS40, pGSK3β, and pS6 levels",[2],250 nM
same,pPRAS40 levels over time,[3],significantly reduced for up to 96 hours
same,pPRAS40 levels after washout,[3],potently suppressed levels of pPRAS40 for up to 96 hours after washout
"C[C@@H]1C[C@@H](O)c2ncnc(N3CCN(C(=O)[C@H](CNCCCCCCCCCCc4cccc5c4CN(C4CCC(=O)N(C)C4=O)C5=O)c4ccc(Cl)cc4)CC3)c21 (stereo partly drawn) [INY-03-112, 3-(4-(10-(((S)-2-(4-chlorophenyl)-3-(4-((5R,7R)-7-hydroxy-5-methyl-6,7-dihydro-5H-cyclopenta[d]pyrimidin-4-yl)piperazin-1-yl)-3-oxopropyl)amino)decyl)-1-oxoisoindolin-2-yl)-1-methylpiperidine-2,6-dione]",AKT isoform degradation,"[10]; MDA-MB-468, immunoblot",did not induce potent degradation of any AKT isoform
same,GR50,[1],413 nM
Nc1cccc2c1CN(C1CCC(=O)NC1=O)C2=O (centres unmarked) [lenalidomide],anti-proliferative effects,[17],did not have strong anti-proliferative effects
